In article PMC11375963 (RSC Advances, 2024):

Experiments:
Cytotoxicity = type: cell-based; details: mouse, BV2 microglial cells
Procedure, shortened: (§1)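 Mouse BV2 microglia in DMEM with 10% FBS and 1% penicillin–streptomycin, 37 °C, 5% CO2. Seeded at 2 × 10^4 cells/well for 24 h, then exposed to test compound (0, 5, 10, 20, 40, 80 μM) for 24 h. MTT at 500 μg mL−1 for 3 h, formazan dissolved in DMSO, A570. Mean ± SD (n = 3); one-way ANOVA with Dunnett versus vehicle.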

TNF-α = TNF-α release; type: cell-based; details: LPS-induced BV2 cells, pretreatment, concentration-dependent manner (Fig. 4 and 5)
IL-6 = IL-6 release; type: cell-based; details: LPS-induced BV2 cells, pretreatment, concentration-dependent manner (Fig. 4 and 5)
MCP-1 = MCP-1 release; type: cell-based; details: LPS-induced BV2 cells, pretreatment, concentration-dependent manner (Fig. 4 and 5)
NF-κB (p65) = experiment: Western blot of LPS-induced NF-κB; type: cell-based; details: pretreated 1 hour with the highest safety dose, LPS for 1 hour (Fig. 6)
Procedure, shortened: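 BV2 cells (2 × 10^6 per 6 cm dish) got the highest non-cytotoxic test-compound concentration for 1 h, then LPS for 1 h. Lysates were centrifuged (4 °C, 12 000 rpm, 10 min), Bradford-quantified, 40 μg run on 10% SDS–PAGE and semi-dry blotted to nitrocellulose. P-p65, p65 (1:1000) and β-actin (1:2000) were detected by HRP anti-rabbit and ECL, then densitometry; one-way ANOVA/Bonferroni versus LPS.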

BV2 microglial cells = experiment: Cytotoxicity; type: cell-based; details: 24 hours, MTT, mean ± SD (n = 3)
Procedure, shortened: as §1

[1] = tested on: LPS-induced RAW264.7 cells; details: cited from earlier work

For `COC1=CC(=O)c2c(ccc3cc(OC)c(OC)c(OC)c23)C1=O` [Compound 1, 2,5,6,7-tetramethoxy-1,4-phenanthrenequinone], the viability at 24 h, 5 µM (Cytotoxicity) was 101 ± 3.33%, the viability at 24 h, 10 µM (Cytotoxicity) was 101.5 ± 0.67% and the viability at 24 h, 20 µM (Cytotoxicity) was 105 ± 7.09%. The viability at 24 h, 40 µM (Cytotoxicity) was 102 ± 8.6%, the viability at 24 h, 80 µM (Cytotoxicity) was 73.7 ± 18.5% and the “Effect on release of TNF-α” value (TNF-α) was “significantly reduced”. For the same compound, the “Effect on release of IL-6” value (IL-6) was “significantly reduced” and the “Effect on release of MCP-1” value (MCP-1) was “significantly reduced”.
Compound `COC1=CC(=O)c2ccc3cc(OC)c(OC)c(OC)c3c2C1=O` [Compound 3, 3,5,6,7-tetramethoxy-1,4-phenanthrenequinone] has a viability at 24 h, 5 µM (Cytotoxicity) of 99.9 ± 1.96%, a viability at 24 h, 10 µM (Cytotoxicity) of 95.6 ± 7.44% and a viability at 24 h, 20 µM (Cytotoxicity) of 94.9 ± 3.76%. For the same compound, the viability at 24 h, 40 µM (Cytotoxicity) was 88.8 ± 6.76%, the viability at 24 h, 80 µM (Cytotoxicity) was 55.1 ± 26.4% and the “Effect on release of TNF-α” value (TNF-α) was “significantly reduced”. For the same compound, the “Effect on release of IL-6” value (IL-6) was “significantly reduced”, the “Effect on release of MCP-1” value (MCP-1) was “significantly reduced” and the “Effect on LPS-induced NF-κB (p65) phosphorylation (P-p65-NF-κB/p65-NF-κB ratio)” value (NF-κB (p65)) was “significantly suppressed”.
In the case of `COc1ccc2c(c1O)CCc1cc(O)cc(OC)c1-2` [Compound 4, 9,10-dihydro-2,5-dimethoxy-1,7-phenanthrenediol], the viability at 24 h, 5 µM (Cytotoxicity) is reported as 102 ± 3.53%, the viability at 24 h, 10 µM (Cytotoxicity) is reported as 99.3 ± 5.77% and the viability at 24 h, 20 µM (Cytotoxicity) is reported as 101 ± 2.3%. The viability at 24 h, 40 µM (Cytotoxicity) was 95.3 ± 3.88% and the viability at 24 h, 80 µM (Cytotoxicity) was 49.1 ± 24.6%.
`O=Cc1ccc(O)cc1` [Compound 5, p-hydroxybenzaldehyde] showed a viability at 24 h, 5 µM (Cytotoxicity) of 105 ± 1.81%, a viability at 24 h, 10 µM (Cytotoxicity) of 104 ± 7.68% and a viability at 24 h, 20 µM (Cytotoxicity) of 101 ± 7.37%. For the same compound, the viability at 24 h, 40 µM (Cytotoxicity) was 101 ± 14.9% and the viability at 24 h, 80 µM (Cytotoxicity) was 94.5 ± 21.6%.
`COc1cc(O)cc2c1-c1c(O)cccc1CC2` [Compound 7, hircinol] gave a viability at 24 h, 5 µM (Cytotoxicity) of 105 ± 4.37%, a viability at 24 h, 10 µM (Cytotoxicity) of 108 ± 3.16% and a viability at 24 h, 20 µM (Cytotoxicity) of 112 ± 2.51%. It also gave a viability at 24 h, 40 µM (Cytotoxicity) of 111 ± 1.88% and a viability at 24 h, 80 µM (Cytotoxicity) of 104 ± 9.12%.
Compound `COc1cc2c(ccc3cc(OC)c(O)c(OC)c32)cc1O` [Compound 8, 3,7-dihydroxy-2,4,6-trimethoxyphenanthrene] has a viability at 24 h, 5 µM (Cytotoxicity) of 106.3 ± 0.36%, a viability at 24 h, 10 µM (Cytotoxicity) of 100 ± 6.16% and a viability at 24 h, 20 µM (Cytotoxicity) of 108.2 ± 0.53%. It also gave a viability at 24 h, 40 µM (Cytotoxicity) of 113 ± 1.57% and a viability at 24 h, 80 µM (Cytotoxicity) of 94.4 ± 21.2%.
`COc1cc2ccc3cccc(O)c3c2c(OC)c1O` [Compound 9, bulbophyllanthrin] gave a viability at 24 h, 5 µM (Cytotoxicity) of 102 ± 2.99%, a viability at 24 h, 10 µM (Cytotoxicity) of 101 ± 4.09% and a viability at 24 h, 20 µM (Cytotoxicity) of 105 ± 3.47%. For the same compound, the viability at 24 h, 40 µM (Cytotoxicity) was 105 ± 5.59% and the viability at 24 h, 80 µM (Cytotoxicity) was 112 ± 5.8%.
For `O=C(O)c1ccc(O)cc1` [Compound 10, p-hydroxybenzoic acid], the viability at 24 h, 5 µM (Cytotoxicity) was 101 ± 2.85%, the viability at 24 h, 10 µM (Cytotoxicity) was 96.6 ± 1.58% and the viability at 24 h, 20 µM (Cytotoxicity) was 104 ± 7.79%. For the same compound, the viability at 24 h, 40 µM (Cytotoxicity) was 95.8 ± 4.1% and the viability at 24 h, 80 µM (Cytotoxicity) was 85.1 ± 9.87%.
`COc1cc(C(=O)O)ccc1O` [Compound 11, vanillic acid] showed a viability at 24 h, 5 µM (Cytotoxicity) of 102.9 ± 0.86%, a viability at 24 h, 10 µM (Cytotoxicity) of 99.7 ± 1.55% and a viability at 24 h, 20 µM (Cytotoxicity) of 98.77 ± 0.86%. The viability at 24 h, 40 µM (Cytotoxicity) was 94.8 ± 2.82% and the viability at 24 h, 80 µM (Cytotoxicity) was 86.4 ± 4.09%.
With `COc1cc(O)c(Cc2ccc(O)cc2)c2c1-c1ccc(O)cc1CC2` [Compound 14, 1-(4-hydroxylbenzyl)-4-methoxy 9,10-dihydrophenanthrene 2,7-diol] the viability at 24 h, 5 µM (Cytotoxicity) was 108 ± 3.2%, the viability at 24 h, 10 µM (Cytotoxicity) was 97.9 ± 8.91% and the viability at 24 h, 20 µM (Cytotoxicity) was 91.9 ± 1.47%. For the same compound, the viability at 24 h, 40 µM (Cytotoxicity) was 65.9 ± 4.08%, the viability at 24 h, 80 µM (Cytotoxicity) was 26.7 ± 14.7% and the “Effect on release of TNF-α” value (TNF-α) was “significantly reduced”. For the same compound, the “Effect on release of IL-6” value (IL-6) was “significantly reduced” and the “Effect on release of MCP-1” value (MCP-1) was “significantly reduced”.
With `O=C(O)c1ccc(CO)cc1` [Compound 15, 4-hydroxymethyl benzoic acid] the viability at 24 h, 5 µM (Cytotoxicity) was 103 ± 1.97%, the viability at 24 h, 10 µM (Cytotoxicity) was 105 ± 3.91% and the viability at 24 h, 20 µM (Cytotoxicity) was 111 ± 2.26%. It also gave a viability at 24 h, 40 µM (Cytotoxicity) of 108 ± 2.12% and a viability at 24 h, 80 µM (Cytotoxicity) of 104 ± 3.05%.
With `COc1cc(/C=C/C(=O)NCCc2ccc(O)cc2)ccc1O` [Compound 17, N-trans-feruloyl tyramine] the viability at 24 h, 5 µM (Cytotoxicity) was 107 ± 6.44%, the viability at 24 h, 10 µM (Cytotoxicity) was 97.3 ± 7.01% and the viability at 24 h, 20 µM (Cytotoxicity) was 101 ± 8.73%. It also gave a viability at 24 h, 40 µM (Cytotoxicity) of 101 ± 5.33% and a viability at 24 h, 80 µM (Cytotoxicity) of 84.9 ± 5.53%.
For coelonin [Compound 6], the “Percentage viability (%)” value (BV2 microglial cells; 5 μM) was 106.33 ± 4.65%, the “Percentage viability (%)” value (BV2 microglial cells; 10 μM) was 108.08 ± 5.54% and the “Percentage viability (%)” value (BV2 microglial cells; 20 μM) was 105.55 ± 7.76%. The “Percentage viability (%)” value (BV2 microglial cells; 40 μM) was 76.69 ± 2.86 %, the “Percentage viability (%)” value (BV2 microglial cells; 80 μM) was 44.78 ± 13.23 % and the “Effect on release of TNF-α” value (TNF-α) was “significantly reduced”. The “Effect on release of IL-6” value (IL-6) was “significantly reduced”, the “Effect on release of MCP-1” value (MCP-1) was “significantly reduced” and the Anti-inflammatory activity [1] was “anti-inflammatory activity”.
